Measurements as given in the EternaBench riboswitch data.

Tested on: MS2 coat protein
Test: apparent Kd, MS2 coat protein; higher = weaker binding; RNA-MaP array; FMN 200 µM where present
How it was run: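 Stalled E. coli RNA polymerase produced the designs on Illumina sequencing-chip clusters. SNAP-549-labelled MS2 coat protein was added from 0.7 or 1.5 nM, doubling to 3 µM, without and then with constant ligand, in 100 mM Tris-HCl pH 7.5, 80 mM KCl, 4 mM MgCl2, BSA, DTT, yeast tRNA and Tween-20. The apparent Kd is the median of filtered per-cluster fits of green signal normalised to red-channel RNA signal and control-cluster median Fmax.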

[1] = designed as: OFF switch for flavin mononucleotide, no ligand
[2] = ligand present: flavin mononucleotide, designed as: OFF switch for flavin mononucleotide
[3] = designed as: ON switch for flavin mononucleotide, no ligand
[4] = ligand present: flavin mononucleotide, designed as: ON switch for flavin mononucleotide

GUAGAGUAGUGAGGAUAUACGAGUACGAUAGUACGGCGAUCCAUUAAUACAUGAGGAUCACCCAUGUAGAAGGCACUUCUCUAC
apparent Kd [1]: 6.6 nM | apparent Kd [2]: 84 nM

CAUUAAUUGAUUAUUGUAUUUUUACAGGAUAUGUUACAUGAGGAUCACCCAUGUUUAUAUGGGAGACAGAAGGGUAUUUAUAGA
apparent Kd [1]: 355 nM | apparent Kd [2]: 193 nM

GACUGCCGAGGAUAUACAUGAGGAUCACCCAUGUGCUUCAGCAUUUUUUAAUGCAUGGGUAGAAGGCGGUAGUC
apparent Kd [1]: 32.6 nM | apparent Kd [2]: 68.5 nM

GAGGAACAUGAGGAUCACCCAUGUGAGGAUAUGCAUAGUGAGGUAGUAGACGUUGAAUGCAGAAGGUACACUGA
apparent Kd [1]: 47.6 nM | apparent Kd [2]: 34.3 nM

UUUUAUAAUACCUCAUGUACAUGAGGAUCACCCAUGUUAACUAAGGAUAUAUAUAAAUUAAUAAUGUAGAAGGUAGUAAUAUUU
apparent Kd [1]: 16.5 nM | apparent Kd [2]: 14.3 nM

AGUGUCAUCGAGAAGGCCUCAACAUGAGGAUCACCCAUGUUGAAAAGUGGGAGGAUAUCGAUGAUACAGCUACGUUUCGUAGCA
apparent Kd [3]: 9.79 nM | apparent Kd [4]: 4.98 nM

GGACAUGUCGUCUACAUGAGGAUCACCCAUGUCGAUAGACAUGAGGAUAUCGAUACAAAUUGUAUCGAGAAGGCAUGCAUGUCC
apparent Kd [3]: 44.9 nM | apparent Kd [4]: 23 nM

GUAGCUAUUAUUAUACAUGAGGAUCACCCAUGUUACAUGUGUAAGGAUAUUGAAGUUAUUAUUAUCAAGAAGGUACUAUGCUAC
apparent Kd [3]: 15.5 nM | apparent Kd [4]: 8.71 nM

CGAGCUGCUGUGAGGAUAUACCUAUGGAUGCGUGGGUAGAAGGCACAUGAGGAUCACCCAUGUCCUGCAGCUCG
apparent Kd [1]: 42.1 nM | apparent Kd [2]: 241 nM

AACAGUACAGGAUAUACAUGAGGAUCACCCAUGUGAGAAUUAAGUGGCGUACCACUAUGUAGAAGGGUACUGGA
apparent Kd [1]: 103 nM | apparent Kd [2]: 225 nM

GGAGCUCAGAUUAACAUGAGGAUCACCCAUGUCUUUUGACAUGAGGAUAUGGAUCCUAAUUGGAUCCAGAAGGCAUGGAGCUCC
apparent Kd [3]: 1590 nM | apparent Kd [4]: 126 nM

GUCAGCUCGUGAGGAUAUACAACACUGCUUCGGCAGUCUAUUAAGAUCACAUGAGGAUCACCCAUGUAGAAGGCACGAGCUGAU
apparent Kd [1]: 14.9 nM | apparent Kd [2]: 292 nM

GUGGUCAGACAUGAGGAUCACCCAUGUGGAAUAAAUAAGGAGAAGGAUAUGGAAUAUAGGAUAUACCAGAAGGUCUGGUUGGUG
apparent Kd [3]: 79 nM | apparent Kd [4]: 90.7 nM

UCGCUGCGAGGAUAUACAUGAGGAUCACCCAUGUACGGGUCCGGGUUUGAGUUGAUGAGUAGAAGGCGCAGUGA
apparent Kd [1]: 94.7 nM | apparent Kd [2]: 86.1 nM

AGGAGAAAUGUAGGAUAUGGGUAUAUAUAUGGGCAAAGCGCAUAUAUAUACCCAGAAGGACAUGAGGAUCACCCAUGUUUCCCU
apparent Kd [1]: 12.5 nM | apparent Kd [2]: 12.9 nM

GUAGCAACAUGAGGAUCACCCAUGUAGGAUAUCGCUAUUGUAAUCAUGAAACAUGAUUACAAUAGCGAGAAGGACAUAUGCUAC
apparent Kd [1]: 6.93 nM | apparent Kd [2]: 10.2 nM

GUGGCAUACUGAGGAUAUUCAUAUAAUAAAUAAACAUGAGGAUCACCCAUGUGGCGAAAGCCUUGGGAGAAGGCAGAAUGCUAC
apparent Kd [3]: 521 nM | apparent Kd [4]: 46.7 nM

GUUACAUGAGGAUCACCCAUGUAUGUGUGGGAGUAAGUGUCUUAGGAUAUCUAUGAUUUAAUUGAAGAGAAGGAAGAUUGUUGU
apparent Kd [3]: 116 nM | apparent Kd [4]: 122 nM

GGGUACAUCGGAGGAUAUCAUGUAAAUACAUGAGGAUCACCCAUGUCGAUGGAGGCAUCGGAGAUUGAGAAGGCCGAUGUACCG
apparent Kd [3]: 566 nM | apparent Kd [4]: 17.6 nM

UUGGCAACGUAGAAGGGUGACAUGAGGAUCACCCAUGUGCCGAUAUUUCUCGAGAUAUGUCGGCCACAGGAUAUACGUGCGAAC
apparent Kd [3]: 107 nM | apparent Kd [4]: 120 nM

GAAUUAUUGAUCCAAUUUUACAACAUGAGGAUCACCCAUGUGCAGGAUAUCGUGUGUUUUAUAUUCGAGAAGGGCAUGAACUUU
apparent Kd [1]: 213 nM | apparent Kd [2]: 495 nM

ACUCGACAUGAGGAUCACCCAUGUGAGGAUAUGGCCUGUUUGGCGUGUGCUGGCUCUGUCAGAAGGCGCGUGGG
apparent Kd [1]: 41.7 nM | apparent Kd [2]: 89.3 nM

AGGUGUAGAGGAUAUUUAUUCUUCCACAUGAGGAUCACCCAUGUCCCGGUCACCAGGGACGGAGAAGGCUACACCA
apparent Kd [1]: 77 nM | apparent Kd [2]: 88.3 nM

GGCUAGUCAGGAUAUACGAACAUGUCAAAAGACGUGAAGGGACAUGAGGAUCACCCAUGUAGAAGGGACUAGCG
apparent Kd [1]: 29.4 nM | apparent Kd [2]: 141 nM

CCAGAGAUAUGAGGAUAUCGAGUGGAAUACACUCGAGAAGGCAUGUGAAAACAUGAGGAUCACCCAUGUAUGAUCUACUCUGGA
apparent Kd [3]: 52.2 nM | apparent Kd [4]: 24.4 nM

AACUGACAUGAGGAUCACCCAUGUCAGGAUAUGACAUCGAAAAUAAAAUAAAUCGUUGUCAGAAGGGACAUGGG
apparent Kd [1]: 21.4 nM | apparent Kd [2]: 19.3 nM

ACCUCACAUGAGGAUCACCCAUGUCAGGAUAUUCAAACAGGCGGAACUCCGCCUUCUCGAAGAAGGGACAUUAA
apparent Kd [1]: 16.2 nM | apparent Kd [2]: 72.4 nM

UGUGUGUGAGGAUAUACAUGAGGAUCACCCAUGUAGCGCGCGCGUAUUCGUGUGUGUUGUAGAAGGCGCGCGCG
apparent Kd [1]: 33 nM | apparent Kd [2]: 30.5 nM

AUCUUGUAAGGAUAUCUGACAAGUGACGAAAGUCACAGUUCAGAGAAGGUACAUGAGGAUCACCCAUGUAGAAC
apparent Kd [1]: 17.6 nM | apparent Kd [2]: 20.3 nM

AGUAACAGAGGAUAUACUAUUUUAUGUGUUUGUUAUUUUGAACAUGAGGAUCACCCAUGUAGAAGGCUGAAUAA
apparent Kd [1]: 25 nM | apparent Kd [2]: 26 nM

GGUUAUUGCAAGGAUAUGCUUUUUUUUGAAAUUGCAGAAGGUGCAACAUGAGGAUCACCCAUGUUGGAUGGGUU
apparent Kd [1]: 166 nM | apparent Kd [2]: 125 nM

UGUGUUAUUGGAGGAUAUCGAUAUCAAACAUGAGGAUCACCCAUGUUGAGGAUCACACAUGUACAUGAGAAGGCCGACGUAGUG
apparent Kd [3]: 13.3 nM | apparent Kd [4]: 14.5 nM

UCAUAUUUACAAGGAUAUCAAUUGAAUAAACAUCGGACAUGAGGAUCACCCAUGUGAAAGUAUGGUGAGAAGGUGUAUUGUCGG
apparent Kd [3]: 217 nM | apparent Kd [4]: 154 nM

GCGUCCCGCAGAGGAUAUGUUGUUCCGCCUACAUGAGGAUCACCCAUGUCAAAGGGCUGAUCCCGACAGAAGGCUGAAGGAUAC
apparent Kd [3]: 130 nM | apparent Kd [4]: 138 nM

GUCGGAAACGACAAAAGUAGCAUACGAGAAGGCUGAUCCACGACAUGAGGAUCACCCAUGUAUUUAGAGGAUAUUGGAUGCUAC
apparent Kd [3]: 134 nM | apparent Kd [4]: 21.6 nM

UUAAUUAAUUAGAAGGCAUGUCAUAAGACAUGAGGAUCACCCAUGUAGUUAAGGCGAAAGCCGCAUGAGGAUAUAUAAAUAUAU
apparent Kd [3]: 552 nM | apparent Kd [4]: 319 nM

AUACCACGAGGAUAUCGUCUAUUCCACAUGAGGAUCACCCAUGUUAUCCAUGUUUCGUUUCGAGAAGGCGUGGGUU
apparent Kd [1]: 59.9 nM | apparent Kd [2]: 42.9 nM

CUGACAGCGCAGAAGGGAGAUCCUACAUGAGGAUCACCCAUGUGGGCUCUCAGGAUAUGCACGUGUAUACCGAAAGUGGUAUUG
apparent Kd [3]: 13.4 nM | apparent Kd [4]: 5.99 nM

AAACAGGGAGGAUAUACAUGAGGAUCACCCAUGUUCGAGCGUCCUUGAACUACCUCAGGUAGAAGGCCCUAAUU
apparent Kd [1]: 372 nM | apparent Kd [2]: 112 nM

UUACCUCAUGAGAAGGCGAUCAUGAAACAUGAUCGAGGAUAUCAUGUAAACAUGAGGAUCACCCAUGUAUGGGUAUUAUGGUAA
apparent Kd [3]: 166 nM | apparent Kd [4]: 44.1 nM

CGCUAAUAAAUAGUAAUAAUUGUACAGGAUAUGUUACAUGAGGAUCACCCAUGUAUUGGGUAAGAACAGAAGGGUAUAUUAGCG
apparent Kd [1]: 433 nM | apparent Kd [2]: 229 nM

CUGUUUUUCGCAGGAUAUGCUCCUCCUUUAUUUGCAGAAGGGCGUUAAACAUGAGGAUCACCCAUGUAUGGUAAUGACUUUUUC
apparent Kd [1]: 20.6 nM | apparent Kd [2]: 67.8 nM

UUGAUAAGGAGAGGAUAUUGACAUGAGGAUCACCCAUGUACAUGGGAAUAUUUACUGAAUUCUUACGAGAAGGCUUACAUAUUU
apparent Kd [1]: 124 nM | apparent Kd [2]: 66.7 nM

AGUAAAGGCCUGAGGUGUCCGAACAUGAGGAUCACCCAUGUAGAGGAUAUAGGUGGAAGUGACGCCUAGAAGGCUACGUGUCAU
apparent Kd [1]: 8.8 nM | apparent Kd [2]: 11 nM

GGAUCUUGGGUCAGGAUAUGCUGGUAUUUUUGCCAGCAGAAGGGACAUGAGGAUCACCCAUGUUCUUGGUUUUG
apparent Kd [1]: 10.7 nM | apparent Kd [2]: 13.9 nM

CGCACUAUACAUGAGGAUCACCCAUGUAAUUAUGAGAUAGUCAGAAGGCAUUAUUAGUGAUUUAAUGAGGAUAUGAAUAGUGCG
apparent Kd [3]: 79.8 nM | apparent Kd [4]: 11.2 nM

UCGCUGCGAGGAUAUACGUUCGCGCGCUUUCGUUUGCGCGUACAUGAGGAUCACCCAUGUAGAAGGCGCGCUGC
apparent Kd [1]: 16.4 nM | apparent Kd [2]: 15.5 nM

GAGUCACUAUUAGAACCGAUACGAACAUGAGGAUCACCCAUGUAGGAUAUGCUAAAAGUUGUGUUGCAGAAGGACAUUUAUCGC
apparent Kd [1]: 9.81 nM | apparent Kd [2]: 9.06 nM

CUUCGUAUAGAGGAUAUAGGAUACUGCGGUGUCCUAGAAGGCUGUACAUGAGGAUCACCCAUGUACUUCAGAUC
apparent Kd [1]: 12.6 nM | apparent Kd [2]: 17.9 nM

GUUGGUGUAGAAGGAUAUUGGUGAUGCGUCUUGUACAUGAGGAUCACCCAUGUCACUCUGCACGCCGAGAAGGUCUGCAAAUGG
apparent Kd [3]: 70 nM | apparent Kd [4]: 48.1 nM

UUGGACGUCGUAGGAAAUGUAGGAUAUUCCUACAUGAGGAUCACCCAUGUUGACAUGGAAGAAGGACAGAAGGACGAUGUCCAU
apparent Kd [3]: 517 nM | apparent Kd [4]: 11 nM

AGCUGUGGCCGAGGAUAUCUAACUUCAAAUACCGACGUAUAGUCGGACAUGAGGAUCACCCAUGUAGAGAAGGCGGUCUCAGCA
apparent Kd [1]: 16.1 nM | apparent Kd [2]: 26.7 nM

AACCUAUUACAGAAGGCCAGCUACAUGAGGAUCACCCAUGUCGAGUCAUGGAGGAUAUGUAGUAAUUUACACGCGGGUGAGUAC
apparent Kd [3]: 51.6 nM | apparent Kd [4]: 6.25 nM

UGUUGUUCCGCAGGAUAUGUAUUGGAUUACAAUACAGAAGGGCGAUAACAUGAGGAUCACCCAUGUGUGGACAAUAAGGAAGAG
apparent Kd [3]: 708 nM | apparent Kd [4]: 67.1 nM

GGAUUACAUGAGGAUCACCCAUGUGAGGAUAUCGAUGUCCUCAAUGGAGUGCGGGACUCGAGAAGGCACUUGGA
apparent Kd [1]: 338 nM | apparent Kd [2]: 168 nM
